PubChem BioAssay AID493234 (Broad Institute, 2011)
“And” between values parts separate entries of the source, which are not always exact repeats. Equal entries are not always repeated. The source made the active and inactive calls.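 How the source made its calls: active means fitted curve rises to an activation of 500 at or below the top valid dose; inactive means the rest, including activity in the falling direction.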

Test system: not listed separately
Test: HRE-luciferase activation in zinc medium, dose response, mechanism study for HIF pathway activator project, cell-based, U2OS, luminescence, dry powder, set 2 (AID 493234)
Conditions: U2OS HRE-luciferase, zinc medium, luminescence; at 38 µM (top of the series)
Method in brief: (§1)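 Assay system: U2OS cells with stable HRE-luciferase reporter; Schedule: 24 h cell growth at 37 °C, then 24 h compound exposure; Reagent: zinc sulfate, 50 µM final, added before compound addition; Dosing: 8-point compound series in 3-fold steps; Buffer or medium: phenol red-free DMEM, 10% FBS, no hygromycin; Measured by: Steady-Glo luminescence.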

| SMILES | activation |
| --- | --- |
| CC(C)(C)CCNC(=O)c1cc(-c2ccccc2)on1 | 247% (inactive) |
| Oc1ccc(CN2CCC(Cc3ccccc3)CC2)c2cccnc12 | -5.34% (inactive) |
| O=C(c1cc(-c2ccccc2)on1)N1CCc2cccnc21 | 3.59% (inactive) |
| Cc1cccc(NC(=O)c2cc(-c3ccccc3)on2)n1 | 24.2% (inactive) |
| c1ccc(-c2nnc(-c3ccccn3)nc2Nc2cnc3ccccc3n2)cc1 | -25.9% (inactive) |
| OCC1CCN(Cc2ccc(O)c3ncccc23)CC1 | 12.5% (inactive) |
| N#CC1(c2ccccc2)CCN(Cc2ccc(O)c3ncccc23)CC1 | 27.6% (inactive) |
| O=C(c1cc(-c2ccccc2)on1)N1CCC(CO)CC1 | -4.31% (inactive) |
| c1ccc(-c2nnc(-c3ccccn3)nc2Nc2nc3ccccc3s2)cc1 | -16.5% (inactive) |
| O=C(Nc1nnc(-c2ccccc2)s1)c1cc(-c2ccccc2)on1 | 4.85% (inactive) |
| Cn1c(NC(=O)c2cc(-c3ccccc3)on2)nc2ccccc21 | -0.203% (inactive) |
| Cc1ccccc1CNC(=O)c1cc(-c2ccccc2)on1 | 15.2% (inactive) |
| Oc1ccc(CN2CCc3ccccc3C2)c2cccnc12 | -19.3% (inactive) and -19.9% (inactive) |
| O=C(NCCCO)c1cc(-c2ccccc2)on1 | 325% (inactive) |
| Oc1ccc(CN2CCC3CCCCC3C2)c2cccnc12 (configuration not stated) | 275% (inactive) |
| O=C(Nc1cnc2ccccc2c1)c1cc(-c2ccccc2)on1 | 10.1% (inactive) |
| CC(C)(C)OC(=O)N1CCN(Cc2ccc(O)c3ncccc23)CC1 | 4.29% (inactive) |
| Cn1c(-c2ccccc2)cnc1Nc1nc(-c2ccccn2)nnc1-c1ccccc1 | 109% (inactive) |
| c1ccc(-c2cnc(Nc3nc(-c4ccccn4)nnc3-c3ccccc3)s2)cc1 | 19.5% (inactive) |
| O=C(Nc1nc2ccccc2s1)c1cc(-c2ccccc2)on1 | 14.8% (inactive) |
| O=C(Nc1nc(-c2ccccc2)cs1)c1cc(-c2ccccc2)on1 | -1.71% (inactive) |
| O=C(NCC1CCCCC1)c1cc(-c2ccccc2)on1 | 52.6% (inactive) |
| O=C(Nc1cn2ccccc2n1)c1cc(-c2ccccc2)on1 | 7.47% (inactive) |
| O=C(Nc1ncc2ccccc2n1)c1cc(-c2ccccc2)on1 | 34.5% (inactive) |

| SMILES | activation |
| --- | --- |
| COc1ccccc1N1CCN(Cc2ccc(O)c3ncccc23)CC1 | -1.45% (inactive) |
| c1ccc(-c2csc(Nc3nc(-c4ccccn4)nnc3-c3ccccc3)n2)cc1 | 86.1% (inactive) |
| O=C(c1cc(-c2ccccc2)on1)N1CCN(c2ccncc2)CC1 | -5.2% (inactive) |
| O=C(c1cc(-c2ccccc2)on1)N1CCC(N2CCOCC2)CC1 | 1.96% (inactive) |
| Cn1c(-c2ccccc2)cnc1NC(=O)c1cc(-c2ccccc2)on1 | 9.13% (inactive) |
| O=C(NCc1ccccc1)c1cc(-c2ccccc2)on1 | 32.9% (inactive) |
| O=C(NCC1CC1)c1cc(-c2ccccc2)on1 | 386% (inactive) |
| Cc1cccc(CNC(=O)c2cc(-c3ccccc3)on2)c1 | -0.529% (inactive) |
| Cc1ccc(NC(=O)c2cc(-c3ccccc3)on2)cn1 | 20.6% (inactive) |
| Oc1ccc(CNC2CCc3ccccc32)c2cccnc12 (configuration not stated) | -23.4% (inactive) |
| O=C(NCCN1CCOCC1)c1cc(-c2ccccc2)on1 | 430% (inactive) |
| O=C(Nc1ccc2ccccc2n1)c1cc(-c2ccccc2)on1 | -7.7% (inactive) |
| O=C(Nc1ncc(-c2ccccc2)o1)c1cc(-c2ccccc2)on1 | -4.08% (inactive) |
| CN(C)CCNC(=O)c1cc(-c2ccccc2)on1 | 9.51% (inactive) |
| O=C(NCCN1CCCCC1)c1cc(-c2ccccc2)on1 | 32.2% (inactive) |
| O=C(NCCCN1CCOCC1)c1cc(-c2ccccc2)on1 | 449% (inactive) |
| O=C(c1cc(-c2ccccc2)on1)N1CCC(N2CCCC2)CC1 | 4.99% (inactive) |
| O=C(NC1CCc2ccccc2C1)c1cc(-c2ccccc2)on1 (configuration not stated) | -5.89% (inactive) |
| CC1CN(Cc2ccc(O)c3ncccc23)CC(C)O1 (configuration not stated) | -5.99% (inactive) |
| CN1CCN(C(=O)c2cc(-c3ccccc3)on2)CC1 | -12.5% (inactive) |
| Cc1ccc(CNC(=O)c2cc(-c3ccccc3)on2)cc1 | -6.78% (inactive) |
| Oc1ccc(CNC2Cc3ccccc3C2)c2cccnc12 | 217% (inactive) |
| O=C(NC1Cc2ccccc2C1)c1cc(-c2ccccc2)on1 | 56% (inactive) |
| c1ccc(-c2nnc(Nc3nc(-c4ccccn4)nnc3-c3ccccc3)s2)cc1 | 141% (inactive) |

Test system: U2OS HRE-luciferase, zinc medium, luminescence
Test: as above
Conditions: not given
Method in brief: as §1

| SMILES | AC500 |
| --- | --- |
| c1ccc(-c2nnc(-c3ccccn3)nc2NCCc2ccccn2)cc1 | 18 µM |
| c1ccc(-c2nnc(-c3ccccn3)nc2N2CCC(c3ccccc3)C2)cc1 (configuration not stated) | 3.01 µM |
| c1ccc(-c2nnc(-c3ccccn3)nc2NCC2CC2)cc1 | 16.1 µM |
| c1ccc(-c2nnc(-c3ccccn3)nc2N2CCN(c3ccncc3)CC2)cc1 | 15.3 µM |
| CN1CCN(c2nc(-c3ccccn3)nnc2-c2ccccc2)CC1 | 15.8 µM |
| c1ccc(CCNc2nc(-c3ccccn3)nnc2-c2ccccc2)cc1 | 7.94 µM |
| Cc1ccc(CNc2nc(-c3ccccn3)nnc2-c2ccccc2)cc1 | 7.26 µM |
| c1ccc(-c2cccc(CNc3nc(-c4ccccn4)nnc3-c3ccccc3)c2)cc1 | 3.69 µM |
| c1ccc(-c2nnc(-c3ccccn3)nc2NCc2ccccn2)cc1 | 20.8 µM |
| CC(C)(C)CCNc1nc(-c2ccccn2)nnc1-c1ccccc1 | 4.65 µM and 2.47 µM |
| O=C(NCCCCO)c1cc(-c2ccccc2)on1 | 12.1 µM |
| CC(C)(C)c1ccc(CNc2nc(-c3ccccn3)nnc2-c2ccccc2)cc1 | 2.89 µM |
| CN(C)c1nc(-c2ccccn2)nnc1-c1ccccc1 | 20.2 µM |
| Cc1cccc(Nc2nc(-c3ccccn3)nnc2-c2ccccc2)n1 | 13.2 µM |
| Clc1cccc(CNc2nc(-c3ccccn3)nnc2-c2ccccc2)c1 | 2 µM |
| Cc1ccccc1CNc1nc(-c2ccccn2)nnc1-c1ccccc1 | 7.16 µM |
| C[C@H](Nc1nc(-c2ccccn2)nnc1-c1ccccc1)C1CCCCC1 | 5.01 µM |
| OCC1CCN(c2nc(-c3ccccn3)nnc2-c2ccccc2)CC1 | 21.1 µM |
| c1ccc(-c2nnc(-c3ccccn3)nc2NCCN2CCOCC2)cc1 | 15.7 µM |
| C=CCNc1nc(-c2ccccn2)nnc1-c1ccccc1 | 15 µM |

| SMILES | AC500 |
| --- | --- |
| CCCCNC(=O)c1cc(-c2ccccc2)on1 | 32.2 µM |
| COc1ccc(CNc2nc(-c3ccccn3)nnc2-c2ccccc2)cc1 | 5.26 µM |
| O=C(NCCCn1ccnc1)c1cc(-c2ccccc2)on1 | 16.4 µM |
| c1ccc(-c2nnc(-c3ccccn3)nc2NCC2CCOCC2)cc1 | 18.8 µM |
| c1ccc(-c2nnc(-c3ccccn3)nc2NCc2cccnc2)cc1 | 19 µM |
| c1ccc(-c2nnc(-c3ccccn3)nc2N2CCC(C3CCCCC3)C2)cc1 (configuration not stated) | 6.32 µM |
| C[C@@H](Nc1nc(-c2ccccn2)nnc1-c1ccccc1)c1ccccc1 | 6.17 µM |
| c1ccc(-c2ccc(CNc3nc(-c4ccccn4)nnc3-c3ccccc3)cc2)cc1 | 3.41 µM |
| Cc1ccc(Nc2nc(-c3ccccn3)nnc2-c2ccccc2)cn1 | 17.8 µM |
| COc1cccc(CNc2nc(-c3ccccn3)nnc2-c2ccccc2)c1 | 3.92 µM |
| Cc1cccc(CNc2nc(-c3ccccn3)nnc2-c2ccccc2)c1 | 6.47 µM |
| c1ccc(CNc2nc(-c3ccccn3)nnc2-c2ccccc2)cc1 | 6.89 µM |
| C[C@@H](Nc1nc(-c2ccccn2)nnc1-c1ccccc1)C1CCCCC1 | 6.94 µM |
| OCCCNc1nc(-c2ccccn2)nnc1-c1ccccc1 | 22.9 µM |
| c1ccc(-c2nnc(-c3ccccn3)nc2NCCCN2CCOCC2)cc1 | 16 µM |
| Cc1ccc(CNc2nc(-c3ccccn3)nnc2-c2ccccc2)cc1C | 2.19 µM |
| CC(Nc1nc(-c2ccccn2)nnc1-c1ccccc1)c1ccccc1 (configuration not stated) | 9.22 µM |
| c1ccc(-c2nnc(-c3ccccn3)nc2N2CCC(N3CCOCC3)CC2)cc1 | 16.2 µM |
| c1ccc(-c2nnc(-c3ccccn3)nc2NCC2CCCCC2)cc1 | 5.43 µM |
